ChEMBL document CHEMBL4732186, “Targeting the transmembrane domain 5 of latent membrane protein 1 using small molecule modulators” (Eur J Med Chem, 2021)

Columns and labels:
[1] = Inhibition of recombinant EpsteinBarr virus Transmembrane domain 5 of latent membrane protein 1 transformed into Escherichia coli FHK12 cells assessed as disruption of oligomerization by measuring ToxR transcription activity assay; design: species or system human gammaherpesvirus 4
Escherichia coli = test: Antibacterial activity against Escherichia coli FHK12; assay type: ADME, organism-based
Method in brief: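 FHK12 E. coli transformed by heat shock (42 °C, 90 s) with the ToxR7-TMD-5 plasmid. Grown in LB with 0.0025% arabinose and 30 µg/mL chloramphenicol plus a range of test-compound concentrations, shaken at 37 °C for 20 h, five replicate cultures. Growth read as OD at 600 nm.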

[2] = Binding affinity to EpsteinBarr virus Transmembrane domain 5 of latent membrane protein 1 assessed as dissociation constant by spectrofluorimetric analysis; design: species or system human gammaherpesvirus 4
[3] = Apparent permeability in dog MDCK cells measured after 150 mins; assay type: ADME, cell-based, Canis lupus familiaris
Method in brief: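 MDCK cells (passage 20-35) seeded at 5×10^4 cells/well on 0.4 µm Transwell inserts and grown 4-5 days to confluence. Monolayers washed with HBSS pH 7.4 and equilibrated 30 min. Compound added apically or basolaterally; receiver side sampled at 150 min, then frozen and lyophilized. TEER checked afterward for monolayer integrity.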

human gammaherpesvirus 4 = test: Potency index, ratio of IC50 of pentamidine to IC50 of compound for inhibition of recombinant EpsteinBarr virus Transmembrane domain 5 of latent membrane protein 1 transformed into FHK12 cells by ToxR assay
Method in brief: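 ToxR7-TMD-5 plasmid heat-shocked into FHK12 E. coli; cultures in LB with 0.0025% arabinose and 30 µg/mL chloramphenicol with graded compound concentrations, five replicates, shaken 37 °C for 20 h. Cells lysed with Z buffer/SDS, then ONPG (0.4% w/v) added; β-galactosidase followed at 405 nm for 20 min at 28 °C.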

IC50 (Escherichia coli)	Papp at 2.5 h [3]	Compound	IC50 [1]	Kd [2]	Ratio IC50 (human gammaherpesvirus 4)
> 200 µM		N=C(N)c1ccc(NCCCCCNc2ccc(C(=N)N)cc2)cc1	31.2 µM	7.3 µM	
56.4 µM	42.8 nm/s	N=C(N)c1ccc(NC(=O)CCCC(=O)Nc2ccc(C(=N)N)cc2)cc1	0.6 µM	2.6 µM	15
> 200 µM		N=C(N)c1ccc(NC(=O)CCC(=O)Nc2ccc(C(=N)N)cc2)cc1	112 µM	13.5 µM	
> 200 µM		N=C(N)c1ccc(NC(=O)CCCCC(=O)Nc2ccc(C(=N)N)cc2)cc1	42 µM	8.9 µM	
> 200 µM	10.7 nm/s	N=C(N)c1ccc(C(=O)NCCCNC(=O)c2ccc(C(=N)N)cc2)cc1	> 200 µM		
